Columns and labels:
Format in all cases: functional
[1] = system: Mycobacterium tuberculosis; assay: Antitubercular activity against rifampin and isoniazid-resistant Mycobacterium tuberculosis TB-1678/05 after 24 hrs by BACTEC radiometric susceptibility assay; conditions: TB-1678/05, 24 h
In short: (§1)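 BACTEC radiometric assay in 7H12 (12B) medium with 14C-palmitic acid as substrate; 14CO2 output read daily as Growth Index (GI) at 37 °C ± 1 °C. H37Rv inoculum grown in 12B vial to GI around 300. Compounds dissolved in DMSO. Control vial held 1:100 diluted bacterial suspension. Reading continued until control GI reached 30 or more. Daily change in GI compared with control to set susceptibility and MIC.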

[2] = system: Mycobacterium tuberculosis; assay: Antitubercular activity against isoniazid-resistant Mycobacterium tuberculosis 433 after 24 hrs by BACTEC radiometric susceptibility assay; conditions: Mycobacterium tuberculosis, 433, 24 h; in short: as §1
[3] = system: Mycobacterium tuberculosis; assay: Antitubercular activity against ethambutol-resistant Mycobacterium tuberculosis TB-2506/06 after 24 hrs by BACTEC radiometric susceptibility assay; conditions: TB-2506/06, 24 h; in short: as §1
[4] = system: Mycobacterium tuberculosis; assay: Antitubercular activity against rifampin and isoniazid-resistant Mycobacterium tuberculosis 2643 after 24 hrs by BACTEC radiometric susceptibility assay; conditions: Mycobacterium tuberculosis, 2643, 24 h; in short: as §1

Measured: MIC

CC(C)CCO[C@@H]1C=CC(=O)[C@@H](COC(=O)C(C)(C)C)O1
1.56 µg/mL: all assays above
